Experimental data from different studies.
Protocols differ between the studies behind these lines.

Cc1c(C(=O)NN2CCCC(O)C2)nc(-c2ccc(Cl)cc2Cl)n1-c1ccc(OS(=O)(=O)CCC(F)(F)F)cc1 (stereo not drawn)
logD (shake flask; aqueous buffer; pH 7.4): 3.8

C[C@@H](C(=O)NC1Cc2ccccc2C1)c1ccccc1
microsomal CLint (metabolic stability; rat, liver microsomes; 1 µM): > 200 µL/min/mg

COc1cc(OC)cc(-c2c(-c3ccccn3)nc3n2CCC3)c1
hepatocyte CLint (metabolic stability; rat, hepatocytes): > 300 µL/min/10⁶ cells

Cc1ccc(C(=O)N(CCCN)[C@@H](c2oc3cc(Cl)ccc3c(=O)c2Cc2ccccc2)C(C)C)cc1
clearance (human, plasma; intravenous, 5 mg/m², single dose, patients, infusion): 20.5 mL/min

COc1cccnc1-c1nc2ccccn2c1N(C)c1ccc(F)cc1
hepatocyte CLint (metabolic stability; rat, hepatocytes): > 300 µL/min/10⁶ cells

O=C1C2N=CN3C(NCc4c(F)ccc5c4CCO5)=NC=C(c4cnc(C(F)(F)F)cc4CN1CC(F)F)C23 (stereo not drawn)
scaled CLint (metabolic stability; rat, liver microsomes; 100 µM, 30 min): 20 mL/min/kg

CCOC(=O)C1=C(C)N/C(=C/c2ccn(-c3ccc(C(F)(F)F)cc3)c2)C1=O
chromatographic logD (HPLC; pH 7.4): 3.4

c1ccc(-c2nc(NCCn3ccnc3)c3ccccc3n2)nc1
microsomal CLint (metabolic stability; human, liver microsomes): 36 µL/min/mg

CCOC(=O)C1=C(C)N/C(=C/c2cc(C)n(-c3ccc(N4CCOCC4)cc3)c2C)C1=O
chromatographic logD (HPLC; pH 7.4): 2.8

CS(=O)(=O)CCC#N
CL/F (human, plasma; oral, 1000 mg, single dose, fasted): 0.233 mL/min/kg

Cn1nccc1-c1nc(N2CCC(c3ccccn3)C2)c2ccccc2n1 (stereo not drawn)
microsomal CLint (metabolic stability; human, liver microsomes): 59 µL/min/mg

COc1cc(C(=O)NC2CCN(C)CC2)c(F)cc1Nc1ncc(C(F)(F)F)c(Oc2cccc3c2C(=O)N(C)C3)n1
CL/F (human, plasma; oral, 300 mg, multiple doses, once daily, patients): 107 mL/min

CCNCCCNC/C=C\CNCCCNCC
clearance (human, plasma; intravenous, 50 mg, patients, infusion): 10500 mL/min

CCCN(c1ccc(F)cc1)c1c(-c2ccccn2)nc2ccccn12
hepatocyte CLint (metabolic stability; rat, hepatocytes): 110 µL/min/10⁶ cells

c1ccc(-c2nc(N3CCN(c4ccccn4)CC3)c3ccccc3n2)nc1
microsomal CLint (metabolic stability; human, liver microsomes): 79 µL/min/mg

Cn1cnc(-c2nc3ccccn3c2Nc2ccc(F)cc2)c1
hepatocyte CLint (metabolic stability; rat, hepatocytes): 14 µL/min/10⁶ cells

c1ccc(-c2nc(N3CCC(c4ccccn4)C3)c3ccccc3n2)cc1 (stereo not drawn)
microsomal CLint (metabolic stability; human, liver microsomes): 182 µL/min/mg

c1cnc2ccc(Nc3nc(NC4CC4)c4nc[nH]c4n3)cc2c1
CL/F (human, plasma; oral, 800 mg/m², patients): 1280 mL/min

Clc1cccc(-c2c(-c3ccccn3)nc3n2CCC3)c1
hepatocyte CLint (metabolic stability; rat, hepatocytes): 51 µL/min/10⁶ cells

NC(=O)C1CCN(c2nc(-c3ccccn3)nc3ccccc23)C1 (stereo not drawn)
microsomal CLint (metabolic stability; human, liver microsomes): 37 µL/min/mg

OC[C@H]1O[C@@H](c2ccc(Cl)c(Cc3ccc(O[C@H]4CCOC4)cc3)c2)[C@H](O)[C@@H](O)[C@@H]1O
renal clearance (human, urine; oral, 100 mg, single dose): 15 mL/min

N#CC1CCCN(c2nc(-c3ccccn3)nc3ccccc23)C1 (stereo not drawn)
microsomal CLint (metabolic stability; human, liver microsomes): 48 µL/min/mg

COc1ccc2nc(-c3cc(N(C)C)ccn3)c(N(C)c3ccc(F)cc3)n2c1
hepatocyte CLint (metabolic stability; rat, hepatocytes): > 300 µL/min/10⁶ cells

Fc1cccc(Nc2nc(-c3ccccn3)nc3ccccc23)c1
microsomal CLint (metabolic stability; human, liver microsomes): 81 µL/min/mg

CC(C)(C)[Si](C)(C)OCCCN(c1ccc(F)cc1)c1c(-c2ccccn2)nc2ccccn12
hepatocyte CLint (metabolic stability; rat, hepatocytes): 42 µL/min/10⁶ cells

c1ccc(-c2nc(NCc3ccco3)c3ccccc3n2)nc1
microsomal CLint (metabolic stability; human, liver microsomes): 71 µL/min/mg

COc1ccc2nc(-c3ccccn3)c(N(C)c3ccc(F)cc3)n2c1
hepatocyte CLint (metabolic stability; rat, hepatocytes): > 300 µL/min/10⁶ cells
